According to ChEMBL document CHEMBL1126128, “Nonprostanoid prostacyclin mimetics. 3. Structural variations of the diphenyl heterocycle moiety” (J Med Chem, 1992):

Test: Compound was tested for inhibition of ADP-induced aggregation of blood platelets in human platelet rich plasma at >78 uM concentration
Type: functional
Conditions: not given
Procedure, shortened: (§1)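 Human platelet-rich plasma with aggregation triggered by ADP and followed by aggregometry. Each test acid was run at one stated upper concentration, and the read-out is percent inhibition of aggregation at that concentration. Each value is from a single experiment or is the mean of duplicate determinations.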

Row | SMILES | Inhibition [%]
1 | O=C(O)COc1cccc(CCc2nc(C3CCCCC3)c(C3CCCCC3)o2)c1 | 25

Test: Compound was tested for inhibition of ADP-induced aggregation of blood platelets in human platelet rich plasma at >60 uM concentration
Type: functional
Conditions: not given
Procedure, shortened: as §1

Row | SMILES | Inhibition [%]
2 | O=C(O)COc1cccc(CCc2nc(-c3ccc(C(F)(F)F)cc3)c(-c3ccc(C(F)(F)F)cc3)o2)c1 | 1

Test: Compound was tested for inhibition of ADP-induced aggregation of blood platelets in human platelet rich plasma at >65 uM concentration
Type: functional
Conditions: not given
Procedure, shortened: as §1

Row | SMILES | Inhibition [%]
3 | CSc1ccc(-c2nc(CCc3cccc(OCC(=O)O)c3)oc2-c2ccc(SC)cc2)cc1 | 32

Test: Inhibition of ADP-induced aggregation of human blood platelets in plasma
Type: functional
Conditions: not given

Row | SMILES | IC50 [µM]
4 | O=C(O)CCCCCCCCn1cc(-c2ccccc2)c(-c2ccccc2)n1 [listing 1 of 2 here] | 5.8

Same assay, conditions: Homo sapiens, Plasma

Row | SMILES | IC50 [µM]
5 | O=C(O)CCCCCCCn1nc(-c2ccccc2)c(-c2ccccc2)nc1=O | 7.9
6 | CCc1ccc(-c2nc(CCc3cccc(OCC(=O)O)c3)oc2-c2ccc(CC)cc2)cc1 | 28.3
7 | O=C(O)CCCCCCCSc1nnc(-c2ccccc2)c(-c2ccccc2)c1-c1ccccc1 | > 65
8 | O=C(O)CCCCCCCCN1C(=O)C(c2ccccc2)N(c2ccccc2)C1=O (configuration not stated) | 29.4
9 | O=C(O)CCCCCCCCn1nnc(C(c2ccccc2)c2ccccc2)n1 | 10.7
10 | Cc1nc(-c2ccccc2)c(-c2ccccc2)n1CCCCCCCC(=O)O | 4.4
11 | O=C(O)CCCCCCCn1nc(-c2ccccc2)c(-c2ccccc2)cc1=O | 4.1
12 | O=C(O)COc1cccc(CCc2nc3c4ccccc4c4ccccc4c3o2)c1 | > 20
13 | Cc1cccc(-c2nc(CCc3cccc(OCC(=O)O)c3)oc2-c2cccc(C)c2)c1 | > 75
14 | O=C(O)COc1ccc(/C=C/c2nnc(-c3ccccc3)n2-c2ccccc2)cc1 | > 80
15 | O=C(O)COc1cccc(Cn2cnc(-c3ccccc3)c2-c2ccccc2)c1 | > 82
16 | O=C(O)CCCOc1cccc(-n2cnc(-c3ccccc3)c2-c2ccccc2)c1 | < 80
17 | O=C(O)COc1cccc(CCC(=O)NC(c2ccccc2)c2ccccc2)c1 | > 82
18 | Cc1ccccc1-c1nc(CCc2cccc(OCC(=O)O)c2)oc1-c1ccccc1C | 11.6
19 | O=C(O)COc1cccc(CCc2nc(-c3cccc(Cl)c3)c(-c3cccc(Cl)c3)o2)c1 | > 68
20 | O=C(O)CCCCCCCn1nc(-c2ccccc2)c(-c2ccccc2)c(-c2ccccc2)c1=O | > 68
21 | O=C(O)CCCCCCCCn1c(-c2ccccc2)nc(-c2ccccc2)c1-c1ccccc1 | 3.9
22 | O=C(O)CCCCCCCCN(C(=O)c1ccccc1)c1ccccc1 | > 90
23 | O=C(O)COc1cccc(CCc2nnc(-c3ccccc3)n2-c2ccccc2)c1 | 12.7
24 | O=C(O)COc1cccc(CCn2cnc(-c3ccccc3)c2-c2ccccc2)c1 | 5
25 | O=C(O)COc1cccc(CCn2nc(-c3ccccc3)n(-c3ccccc3)c2=O)c1 | 1.57

Row | SMILES | IC50 [µM]
26 | O=C(O)COc1cccc(/C=C/c2nnc(-c3ccccc3)n2-c2ccccc2)c1 | 2.99
27 | O=C(O)COc1cccc(CCc2nc(-c3cccs3)c(-c3cccs3)o2)c1 | 7.4
28 | O=C(O)COc1cccc(CCc2nc(-c3cccc(F)c3)c(-c3cccc(F)c3)o2)c1 | 17.7
29 | O=C(O)CCCCCCCOc1ncc(-c2ccccc2)c(-c2ccccc2)n1 | 35.9
30 | O=C(O)COc1cccc(CCc2nc(-c3ccsc3)c(-c3ccsc3)o2)c1 | 17
31 | O=C(O)CCCCCCCCCCN(C(=O)c1ccccc1)c1ccccc1 | > 84
32 | O=C(O)CCCCCCCn1c(-c2ccccc2)nc(-c2ccccc2)c1-c1ccccc1 | 3.8
33 | O=C(O)COc1cccc(CCn2nc(-c3ccccc3)c(-c3ccccc3)nc2=O)c1 | 2.1
34 | O=C(O)CCCCCCCCn1nc(-c2ccccc2)c2ccccc2c1=O | > 85
35 | O=C(O)CCCCCCCn1cc(-c2ccccc2)c(-c2ccccc2)nc1=O | 25.6
36 | Cc1ccc(-c2nc(CCc3cccc(OCC(=O)O)c3)oc2-c2ccc(C)cc2)cc1 | 0.34
37 | O=C(O)CCCCCCCCn1nccc1C(c1ccccc1)c1ccccc1 | > 82
38 | O=C(O)COc1cccc(CCc2cc(-c3ccccc3)n(-c3ccccc3)n2)c1 | 1.67
39 | O=C(O)CCCCCCCCn1nc(-c2ccccc2)c(-c2ccccc2)c(-c2ccccc2)c1=O | > 67
40 | O=C(O)COc1cccc(CCn2nc(-c3ccccc3)c(-c3ccccc3)cc2=O)c1 | 1.9
41 | O=C(O)CCCCCCCCn1nc(-c2ccccc2)c(-c2ccccc2)c1-c1ccccc1 | 0.4
42 | O=C(O)COc1cccc(CCc2nc(C3CCCCC3)c(C3CCCCC3)o2)c1 | > 78
43 | O=C(O)COc1cccc(CCn2nnc(C(c3ccccc3)c3ccccc3)n2)c1 | 3.6
44 | O=C(O)CCCCCCCCn1nc(-c2ccccc2)n(-c2ccccc2)c1=O | 4.1
45 | O=C(O)CCCCCCCCn1cc(-c2ccccc2)c(-c2ccccc2)c1 | 10.3
46 | O=C(O)CCCCCCCc1nnc(-c2ccccc2)n1-c1ccccc1 | > 88

Row | SMILES | IC50 [µM]
47 | CSc1ccc(-c2nc(CCc3cccc(OCC(=O)O)c3)oc2-c2ccc(SC)cc2)cc1 | > 65
48 | O=C(O)CCCCCCCCn1nc(-c2ccccc2)c(-c2ccccc2)cc1=O | 7.2
49 | COc1ccc(-c2nc(CCc3cccc(OCC(=O)O)c3)oc2-c2ccc(OC)cc2)cc1 | 5.2
50 | O=C(O)COc1cccc(CCc2nc(-c3ccc(C(F)(F)F)cc3)c(-c3ccc(C(F)(F)F)cc3)o2)c1 | > 60
51 | O=C(O)CCCCCCCSc1nnc(-c2ccccc2)c(-c2ccccc2)n1 | > 74
52 | O=C(O)COc1cccc(CCn2ncc(-c3ccccc3)c2-c2ccccc2)c1 | 0.75
53 | O=C(O)COc1cccc(CCn2cc(-c3ccccc3)c(-c3ccccc3)n2)c1 | 0.87
54 | O=C(O)COc1cccc(CCn2nc(-c3ccccc3)c(-c3ccccc3)c2-c2ccccc2)c1 | 24.5
55 | O=C(O)COc1cccc(CCC(=O)NCC(c2ccccc2)c2ccccc2)c1 | > 79
56 | O=C(O)CCCCCCCn1c(C(F)(F)F)nc(-c2ccccc2)c1-c1ccccc1 | 4.64
57 | O=C(O)CCCCCCCn1cnc(-c2ccccc2)c1-c1ccccc1 | 8.19
58 | O=C(O)CCCCCCCSc1cc(-c2ccccc2)c(-c2ccccc2)nn1 | > 78
59 | O=C(O)CCCCCCCCCc1nnc(-c2ccccc2)n1-c1ccccc1 | > 82
60 | O=C(O)CCCCOc1ccc(-n2cnc(-c3ccccc3)c2-c2ccccc2)cc1 | > 76
61 | O=C(O)CCCCCCCn1nc(-c2ccccc2)c2ccccc2c1=O | > 84
62 | O=C(O)COc1cccc(CCc2nc(-c3ccccc3F)c(-c3ccccc3F)o2)c1 | 1.4
63 | O=C(O)CCCCCCCCN1C(=O)NC(c2ccccc2)(c2ccccc2)C1=O | > 78
64 | O=C(O)COc1cccc(CCc2nc(-c3ccc(Br)cc3)c(-c3ccc(Br)cc3)o2)c1 | 12.6
65 | O=C(O)COc1cccc(CCc2nc(-c3ccc(F)cc3)c(-c3ccc(F)cc3)o2)c1 | 4.8
66 | O=C(O)CCCCCCCCOc1ncc(-c2ccccc2)c(-c2ccccc2)n1 | > 79
67 | O=C(O)CCCCCCCCn1cc(-c2ccccc2)c(-c2ccccc2)n1 [listing 2 of 2 here] | 4.5

Row | SMILES | IC50 [µM]
68 | O=C(O)CCCCCCCCn1nc(-c2ccccc2)c(-c2ccccc2)nc1=O | 4.9
69 | O=C(O)CCCCCCCn1nnnc1C(c1ccccc1)c1ccccc1 | > 84
70 | Cc1nc(-c2ccccc2)c(-c2ccccc2)n1CCCCCCCCC(=O)O | 3.04
71 | O=C(O)CCCCCCCCn1c(=O)c2ccccc2n(-c2ccccc2)c1=O | > 81
72 | O=C(O)CCCCCCCn1nc(-c2ccccc2)n(-c2ccccc2)c1=O | > 84
73 | O=C(O)CCCCCCCCn1cnc(-c2ccccc2)c1-c1ccccc1 | 58.4
74 | O=C(O)CCCCCCCCn1cc(-c2ccccc2)c(-c2ccccc2)nc1=O | 29.7
75 | O=C(O)CCCCCCCCn1nnnc1C(c1ccccc1)c1ccccc1 | > 81
76 | O=C(O)COc1cccc(CCc2nc(-c3ccccc3)c(-c3ccccc3)[nH]2)c1 | 2.88
77 | O=C(O)COc1ccc(CCc2nnc(-c3ccccc3)n2-c2ccccc2)cc1 | > 80
78 | O=C(O)CCCCCCCCn1ccc(C(c2ccccc2)c2ccccc2)n1 | > 80
79 | COc1cccc(-c2nc(CCc3cccc(OCC(=O)O)c3)oc2-c2cccc(OC)c2)c1 | 7.2
80 | O=C(O)CCCCCCCCc1nnc(-c2ccccc2)n1-c1ccccc1 | > 85
81 | O=C(O)CCCOc1ccc(-n2cnc(-c3ccccc3)c2-c2ccccc2)cc1 | 29.2
82 | O=C(O)COc1cccc(CCc2nc(-c3ccccc3)c(-c3ccccc3)s2)c1 | 0.86
83 | O=C(O)CCCCCCCn1cc(-c2ccccc2)c(-c2ccccc2)n1 | 1.38
84 | O=C(O)CCCCCCCn1nnc(C(c2ccccc2)c2ccccc2)n1 | 7.9
85 | O=C(O)CCCCCCCCc1nc(-c2ccccc2)c(-c2ccccc2)o1 | 6.6
86 | O=C(O)COc1cccc(CCc2nc(-c3ccc(Cl)cc3)c(-c3ccc(Cl)cc3)o2)c1 | 17.1
87 | O=C(O)COc1cccc(CCc2cc(-c3ccccc3)n(C(c3ccccc3)c3ccccc3)n2)c1 | > 63

Test: Compound was tested for inhibition of ADP-induced aggregation of blood platelets in human platelet rich plasma at 20 uM concentration
Type: functional
Conditions: not given
Procedure, shortened: as §1

Row | SMILES | inhibition at 20 µM [%]
88 | O=C(O)COc1cccc(CCc2nc3c4ccccc4c4ccccc4c3o2)c1 | 0

Test: Compound was tested for inhibition of ADP-induced aggregation of blood platelets in human platelet rich plasma at >76 uM concentration
Type: functional
Conditions: not given
Procedure, shortened: as §1

Row | SMILES | Inhibition [%]
89 | O=C(O)CCCCOc1ccc(-n2cnc(-c3ccccc3)c2-c2ccccc2)cc1 | 31

Test: Compound was tested for inhibition of ADP-induced aggregation of blood platelets in human platelet rich plasma at >75 uM concentration
Type: functional
Conditions: not given
Procedure, shortened: as §1

Row | SMILES | Inhibition [%]
90 | Cc1cccc(-c2nc(CCc3cccc(OCC(=O)O)c3)oc2-c2cccc(C)c2)c1 | 30

Test: Compound was tested for inhibition of ADP-induced aggregation of blood platelets in human platelet rich plasma at <80 uM concentration
Type: functional
Conditions: not given
Procedure, shortened: as §1

Row | SMILES | Inhibition [%]
91 | O=C(O)CCCOc1cccc(-n2cnc(-c3ccccc3)c2-c2ccccc2)c1 | 57

Test: Compound was tested for inhibition of ADP-induced aggregation of blood platelets in human platelet rich plasma at >68 uM concentration
Type: functional
Conditions: not given
Procedure, shortened: as §1

Row | SMILES | Inhibition [%]
92 | O=C(O)COc1cccc(CCc2nc(-c3cccc(Cl)c3)c(-c3cccc(Cl)c3)o2)c1 | 0
